Assay outcomes deposited in PubChem BioAssay by several laboratories.
EP2 modulator: EP2 receptor modulators, cAMP readout, primary screen, cell-based, HTRF cAMP, PGE2 stimulation; Prostaglandin E2 receptor EP2 subtype (Homo sapiens), P43116; EP2-expressing cells, cAMP HTRF FRET, PGE2 co-stimulation; induction, % at 25 µM; 260,000 compounds, 0.83% hits; AID 940, 2007;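 active means compounds whose cAMP rise, as percent of the full-agonist control response, exceeds 60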;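 further: rat C6 glioma line stably carrying human EP2 under a CMV promoter; the protocol text gives 20 µM as final concentration; 100% = response of wells given 1 µM PGE2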
NR2E3 ag-1: NR2E3 agonists in two-hybrid cells, primary screen, cell-based, luminescence, CHO-S, Gal4-NCOR/VP16-NR2E3; luciferase; inhibition of corepressor binding, % at 3.98 µM; 360,000 compounds, 0.35% hits; AID 602229, 2012;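 active means inhibition above the mean of all tested compounds plus 3 SD, cut at about 70% in these data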;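 further: 0% = DMSO with NR2E3 transfected cells and 100% = cells lacking NR2E3 construct; higher means lower luciferase signal from less NR2E3 corepressor binding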
JMJD2C inh: inhibitors of GASC-1 histone demethylase, primary screen, biochemical, fluorescence, DELFIA europium; Lysine-specific demethylase 4C (Homo sapiens), Q9H3R0; GST-JMJD2C(1-420) H3K9me3 demethylation; inhibition, % at 2.35 µM; 330,000 compounds, 0.069% hits;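 active means more than half of a compound's replicate wells show inhibition beyond 50%, single wells judged on their own value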;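 further: signal counts dimethyl H3K9 product captured on neutravidin plate; 0% = median of DMSO wells and 100% = 0.3 times that DMSO median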
Furin inhibitor: human furin inhibitors, primary screen, biochemical, fluorescence intensity; P09958; purified furin, fluorogenic substrate cleavage; inhibition, % at 20 µM or 30 µM; 220,000 compounds, 0.061% hits; AID 463115, 2010; in the data active means inhibition above about 25%
Target sequence (P09958 108-714 limits assumed): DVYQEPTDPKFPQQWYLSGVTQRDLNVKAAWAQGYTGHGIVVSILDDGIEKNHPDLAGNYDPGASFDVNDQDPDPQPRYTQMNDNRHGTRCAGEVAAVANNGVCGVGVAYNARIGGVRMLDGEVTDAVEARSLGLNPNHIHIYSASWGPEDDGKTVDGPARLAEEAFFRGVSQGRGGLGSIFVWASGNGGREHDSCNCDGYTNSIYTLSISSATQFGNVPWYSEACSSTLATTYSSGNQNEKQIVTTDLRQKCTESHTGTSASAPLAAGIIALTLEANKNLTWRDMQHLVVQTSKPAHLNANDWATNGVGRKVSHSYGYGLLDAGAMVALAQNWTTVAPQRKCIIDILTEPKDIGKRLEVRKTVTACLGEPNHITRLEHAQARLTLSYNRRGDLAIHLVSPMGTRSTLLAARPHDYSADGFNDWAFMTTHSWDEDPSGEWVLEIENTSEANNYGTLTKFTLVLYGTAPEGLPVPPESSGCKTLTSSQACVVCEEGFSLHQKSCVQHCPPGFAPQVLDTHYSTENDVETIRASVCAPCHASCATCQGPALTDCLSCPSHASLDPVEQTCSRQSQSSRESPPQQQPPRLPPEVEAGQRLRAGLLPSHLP
EP2 antag: human EP2 receptor antagonists, primary screen, TR-FRET cAMP, C6 glioma cells | 260,000 compounds, 0.52% hits | inhibition, % at 25 µM | Prostaglandin E2 receptor EP2 subtype (Homo sapiens), P43116 | C6 glioma cells expressing human EP2; cells stimulated with saturating PGE2;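 active means percent inhibition above 40 after rounding to a whole number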;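 further: rat C6 glioma host cells with rolipram phosphodiesterase inhibitor present; the protocol text gives 20 µM as final concentration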
NR2E3 ag-2: inhibitors of NR2E3-RetCOR corepressor binding, primary screen, NR2E3 agonist project, biochemical, TR-FRET, GST-NR2E3, biotin-RetCOR; Photoreceptor-specific nuclear receptor (Homo sapiens), Q9Y5X4; inhibition of corepressor binding, % at 4.78 µM; 1536-well; AID 2300, 2010; 320,000 compounds, 0.12% hits;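 active means percent inhibition above the cutoff of mean plus 3 SD of all tested compounds, set per screening campaign, cut at about 20% in these data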;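 further: 0% = DMSO wells and 100% = biotin wells as full block of FRET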
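Material: NR2E3–RetCOR corepressor complex / Amount: 1.35 nM GST-NR2E3 / Medium: Tris pH 7.5 / Compound: single nominal compound dose of 4.8 µM / Incubation: 5 h at 4 °C / Technique: TR-FRET, Eu(K)-anti-GST donor, streptavidin-D2 acceptor, ex 340, em 617/671 nm / Read-out basis: percent loss of FRET ratio relative to control wells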
NR2E3 ag conf: NR2E3 agonist confirmation in cells, cell-based, luminescence, CHO-S two-hybrid. shares compounds with NR2E3 ag-1. CHO-S mammalian two-hybrid NR2E3-NCOR, luciferase luminescence. inhibition, % at 3.98 µM. 2,300 compounds, 51% hits. AID 624378, 2012;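 active means average inhibition above a cutoff equal to the mean inhibition of all tested compounds plus one SD, cut at about 70% in these data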;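 further: 0% = DMSO in NR2E3 cells and 100% = DMSO in cells lacking NR2E3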
VP16 counter: GAL4-VP16 reporter modulators, confirmation, counter-screen for NR2E3 agonist project, cell-based, luminescence, CHO-S, high throughput. shares compounds with NR2E3 ag-1. CHO-S GAL4-VP16 luciferase reporter. inhibition, % at 3.98 µM. 2,300 compounds, 29% hits;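 active means mean inhibition above a cutoff equal to the average over all tested compounds plus one standard deviation, cut at about 70% in these data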;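 further: luciferase from a UAS reporter driven by GAL4-VP16 transactivation; 0% = DMSO with VP16-transfected cells and 100% = DMSO with cells lacking VP16; higher means less reporter light so more repression of VP16 activity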
* marks the source's active call; other numbers are inactive results; / = no result shown. Rows were chosen to be rich in hits. Some 1.3% of all compounds tested hit in one or more screens of this group.

SMILES | EP2 modulator | NR2E3 ag-1 | JMJD2C inh | Furin inhibitor | EP2 antag | NR2E3 ag-2 | NR2E3 ag conf | VP16 counter
CCc1ccc(CN(C)C(=O)c2cc(COc3cccc4cnccc34)on2)cc1 | / | 108* | 10 | / | / | 4 | 98* | 89*
COc1ccc(C(=O)N/N=C(\C)c2ccccn2)cc1OC | / | -13 | -11 | / | / | 4 | / | /
Cc1ccc2c(c1)[nH]c1c(N3CCN(Cc4ccccc4)CC3)ncnc12 | -44 | 59 | -7 | -10 | 7 | -1 | 86* | 74*
COc1ccc(N=C2SC(C(N)=O)CC(=O)N2CCc2ccc(OC)c(OC)c2)cc1 (stereo unspecified) | 12 | 15 | 0 | -20 | 11 | 1 | / | /
O=C(Nc1cc(C(F)(F)F)ccc1N1CCOCC1)c1ccco1 | 6 | 103* | 0 | -15 | 12 | 0 | -1 | 2
c1csc(CNc2ncnc3sccc23)c1 | / | 72* | 4 | -29 | 8 | -1 | 84* | 66
COC(=O)CC#N | / | -10 | 19 | / | / | 0 | / | /
Cc1oc(C)c(C(=O)NCC(=O)O)c1C(=O)NCC(=O)O | 16 | / | / | / | 13 | / | / | /
CCS(=O)(=O)N1CCC(Cn2nc(-c3cccs3)ccc2=O)CC1 | -43 | / | / | / | / | / | / | /
COc1ccccc1N(Cc1ccccc1)S(=O)(=O)c1cccc(C(=O)Nc2ccc(C)cn2)c1 | / | 57 | 2 | / | / | -1 | 0 | 4
COc1ccc(-[n+]2c(C)cc(/C=C3\Sc4ccccc4N3C)cc2C)cc1 | -87 | 93* | -9 | -4 | 15 | -8 | 99* | 92*
CC(=NNC(=S)N1CC2CCC(CC2)C1)c1ccccn1 | / | 87* | / | / | / | / | -37 | -9
NC(=O)c1c(NC(=O)c2ccc([N+](=O)[O-])o2)sc2c1CCCC2 | -104 | 5 | -8 | / | 22 | 5 | / | /
COc1ccc(OC)c(-c2csc(NC(=O)c3c(C)nn(-c4ccccc4)c3Cl)n2)c1 | -15 | / | / | / | 16 | / | / | /
O=C1c2cccc3cccc(c23)C(=O)N1CC1CCN(CC(O)COc2ccc3ccccc3c2)CC1 (stereo unspecified) | / | 51 | 3 | / | / | -8 | 17 | 18
C(=N\Nc1nc(Nc2ccccc2)nc(N2CCOCC2)n1)/c1c[nH]c2ccccc12 | -17 | / | -5 | -4 | 14 | -1 | / | /
CCOc1ccc(NS(=O)(=O)c2ccc(C(=O)N3CCCC(C)C3)cc2)cc1 (stereo unspecified) | / | 55 | -4 | / | / | 0 | 74* | 69
OCC1OC(n2cnc3c(NCc4ccccc4O)ncnc32)C(O)C1O (stereo unspecified) | / | 72* | / | / | / | / | 51 | 49
CC(C)COC(=O)NCCOC(=O)Nc1cccc(Cl)c1 | -17 | 73* | 6 | -20 | 17 | 0 | 89* | 72*
O=C(C1CCC1)N1CCc2cc(S(=O)(=O)NCCN3CCN(c4ccccc4F)CC3)ccc21 | 4 | 61 | 6 | -10 | / | 6 | 70 | 55
COc1ccc(NS(=O)(=O)c2ccc(C(=O)N3CCCCCC3)cc2)cc1 | / | 76* | 1 | / | / | / | 37 | 48
O=C(NC(=C(Cl)Cl)S(=O)(=O)c1ccc(Cl)cc1)c1ccccc1 | -16 | 64 | 10 | -34 | 13 | -1 | 33 | 20
CN1CCN(C2=CC3=CC(=C(C#N)C#N)CCC3CC2)CC1 (stereo unspecified) | -39 | -14 | / | 0 | 7 | / | / | /
O=c1c2c([nH]n1-c1ccccc1)C[C@@H](C1CCCCC1)O[C@H]2c1ccc(F)cc1 | / | 57 | / | / | / | / | 10 | -17
CCOc1ccccc1CNS(=O)(=O)c1ccc(-c2cnc(C3CC3)o2)cc1 | / | 85* | 17 | / | / | -4 | 69 | 54
SMILES | EP2 modulator | NR2E3 ag-1 | JMJD2C inh | Furin inhibitor | EP2 antag | NR2E3 ag-2 | NR2E3 ag conf | VP16 counter
Cc1cc2c(o1)c1cnn(CC(=O)NC3CC3)c(=O)c1n2C | -60 | / | / | / | / | / | / | /
CCCCOc1ccc(S(=O)(=O)Nc2ccc(NC(C)=O)cc2)cc1 | -15 | 70* | -6 | -19 | 3 | -1 | 27 | 47
CC(C)CC(N)c1csc(NC(=O)c2cc(C(C)(C)C)nn2Cc2ccccc2)n1 (stereo unspecified) | / | 52 | / | / | / | / | 14 | 7
C/C(=N\NC(=S)NCCc1ccccc1)c1ccc(Cl)cc1 | 18 | 54 | 0 | 0 | 3 | -2 | 20 | -25
COc1ccc(C(=O)N(c2ccccc2)C(C(=O)NC(C)(C)C)c2c[nH]c3ccccc23)cc1OC (stereo unspecified) | 15 | / | / | / | 8 | / | / | /
Cc1cc(N2CCOCC2)nc(NCc2ccccc2)n1 | -59 | 53 | 5 | -24 | 24 | 3 | 53 | 60
CC[C@H](C)[C@@H]1NC(=O)[C@@H](CC(C)C)NC(=O)[C@H](C(C)C)NC(=O)[C@H]2CSSC[C@H](NC1=O)C(=O)N2 | / | 102* | / | / | / | / | 100* | 98*
Cc1ccc(S(=O)(=O)Nc2ccc3cc([N+](=O)[O-])ccc3c2[N+](=O)[O-])cc1 | / | 101* | / | / | / | / | 100* | 91*
Cc1nc2ccccc2n1Cc1ccccc1 | / | 11 | -7 | / | / | 2 | / | /
CCn1c2cc(C)oc2c2cnn(CC(=O)NCc3ccccn3)c(=O)c21 | -16 | / | / | / | / | / | / | /
CCOC(=O)c1cc2sccc2n1CC(=O)O | 13 | 0 | 4 | -13 | 6 | 1 | / | /
Nc1nonc1C(=O)NCCNCc1cc(Br)ccc1OCc1ccccc1F | 4 | 51 | -11 | -5 | 4 | 3 | 60 | 50
CCCCCCC[C@@H](C/C=C/CCC(=O)N(C)C/C(=C/Cl)C/C(=C\C(=O)N1C[C@H](O)CC1=O)OC)OC | / | 62 | / | / | / | / | 62 | 53
CC(C)Cn1c(N)c(C(=O)COC(=O)/C=C/c2ccccc2)c(=O)n(C)c1=O | / | 74* | -14 | / | / | 7 | 26 | 56
COc1cc(C2CC(=O)c3c([nH]c(C(=O)OCCOC(C)C)c3C)C2)cc(OC)c1OC (stereo unspecified) | 2 | 53 | 8 | -17 | 10 | 3 | 53 | 56
Cc1sc2ncn(CCCCn3cnc4sc(C)c(C)c4c3=O)c(=O)c2c1C | -5 | / | / | / | 14 | / | / | /
COc1cnc(-c2ccccn2)nc1Oc1cccc(Cl)c1 | 22 | 62 | -1 | -19 | 8 | 1 | 15 | 3
CC(C)NC(=S)N/N=C/c1cc(Br)ccc1O | -42 | 72* | 6 | -9 | 6 | 1 | -61 | -36
